A selection: hits, their analogues and other compounds. The true share with any hit is near 4.9%.
NF-kB neuron act: NF-kB expression increase, human neuronal cells; fold change at 12.5 µM; NF-kB reporter expression; hits give high values; 1.6% of 190,000 active; in the data active means fold change above about 3.3
STAT3 inh: reduces IL-6 driven STAT3 reporter signal. 0.89% of 190,000 active. AID 862. U3A cells, IL-6 STAT3-luciferase reporter, luminescence; host cell line lacks STAT1. inhibition, % at 5.5 µM;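 active means inhibition above the mean inhibition across all screened compounds plus 3 SD, cut at about 44% in these data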
STAT3 activator: STAT3 signaling activation | U3A cells, IL-6 STAT3-luciferase reporter, luminescence; 100% = signal with IL-6 EC80 alone | activation (% of control), % at 5.6 µM | 0.91% of 190,000 active | AID 871;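 active means activation above the screen-wide mean of compound activation plus 3 SD, cut at about 130% in these data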
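system = STAT3-luciferase reporter U3A cells | reagent = IL-6 stimulus at 33 ng/mL final | timing = 1 h compound pre-exposure, 6 h IL-6 stimulation, 37 °C | measured by = luminescence | evaluation = % activation versus median of IL-6-stimulated wells | control set = IL-6-only wells as 100% reference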
STAT1 inh: reduces IFN-gamma driven STAT1 reporter signal | NIH 3T3 STAT1-luciferase reporter, luminescence | 0.35% of 200,000 active | inhibition, % at 5.5 µM | AID 920;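 active means inhibition above a set limit, the mean inhibition across all tested compounds plus 3 SD, cut at about 34% in these data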
STAT1 act: STAT1 signaling activation; 2.6% of 200,000 active; activation (% of control), % at 5.5 µM; NIH 3T3 STAT1-luciferase reporter, IFN-gamma, luminescence; 100% = IFN-gamma alone, no compound;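 active means activation above the screen-wide mean activation plus 3 SD, cut at about 130% in these data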
APP 5'UTR act: APP 5'UTR luciferase reporter activation; SH-SY5Y APP 5'UTR luciferase reporter, luminescence; zero percent = DMSO vehicle wells; activation, % at 2 µM; 1% of 190,000 active; AID 1276;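 active means activation above a set limit, based on mean plus 3 SD of controls, cut at about 140% in these data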
A number is an active result; - = inactive; . = no result shown.

SMILES	NF-kB neuron act	STAT3 inh	STAT3 activator	STAT1 inh	STAT1 act	APP 5'UTR act
C=CCc1cccc2cc(C(=O)O)c(=O)oc12	-	-	-	-	-	-
CC(=O)N/C(=C\c1ccc(Br)s1)C(=O)O	-	-	-	-	-	-
c1coc(-c2nnc(-c3ccc4c(c3)OCO4)o2)c1	-	-	-	-	132.6	-
Cc1cc2nccc(-c3ccccn3)n2n1	-	-	-	-	-	-
Cc1ccc(-n2c(C)cc(C(=O)COc3cccnc3[N+](=O)[O-])c2C)cc1	-	-	-	-	-	-
Cc1ccc(OCCOc2ccc(Br)cc2)c([N+](=O)[O-])n1	-	-	-	-	134.6	-
COc1cc(OC)c(/C=N/n2c(C)nnc2C)c(OC)c1	-	-	-	-	-	-
Cc1ccc(Sc2nc([N+](=O)[O-])nn2C)cc1	-	-	-	-	-	-
O=C(CCc1nc2ccccc2[nH]c1=O)N/N=C/c1ccccc1	-	-	-	-	-	-
O=C(Nc1nc(-c2cccc([N+](=O)[O-])c2)cs1)c1cccc([N+](=O)[O-])c1C(=O)O	-	-	-	-	-	-
COc1ccccc1NC(=O)Nc1ccc2c(c1)OCCO2	-	-	-	-	133	.
O=C(COc1ccccc1)Nc1ccccc1Cl	-	-	-	-	132	-
CCc1cccc(CC)c1NC(=O)COC(=O)c1cccc(-c2ccc(OC(C)=O)cc2)c1	-	-	-	-	-	-
Cc1ccc2nc(SCC(=O)Nc3ccc(F)c([N+](=O)[O-])c3)[nH]c2c1	-	-	-	-	-	-
CC1=CC(=O)C=C(C)C1=NOS(=O)(=O)c1ccccc1	4	-	-	-	-	-
COc1ccc(C(=O)Nc2cccc(C)c2)cc1S(=O)(=O)N1CCOCC1	-	-	-	-	-	-
CCn1c(C)nc2cc(C(=O)N/N=C/c3ccccc3)ccc21	-	-	-	-	144.8	-
O=C(NC(=S)Nc1ncc(Br)cc1Br)c1cncc(Br)c1	-	-	-	-	-	-
CSc1nc(-c2ccccc2)[nH]c(=S)c1C(C)=O	-	-	132.9	-	-	-
COCCn1c(/C=C/c2ccccc2)nc2ccccc21	3.9	-	-	-	146	-
Cc1cc(OCC(=O)Nc2ccncc2)ccc1[N+](=O)[O-]	-	-	-	-	-	-
O=C(Cc1ccccc1)Nc1ccc(N2CCCCC2)cc1	4.93	-	-	-	130.3	184.8
Cc1ccc(C(=O)N2CCc3ccccc32)cc1	-	-	-	-	-	-
CC(=O)NC1C(=O)N=C(SCc2ccccc2)NC1=O (configuration not stated)	-	-	-	-	-	-
Clc1ccc(-c2nnc(CCc3ccccc3)o2)c(Cl)c1	-	-	-	-	137	-
SMILES	NF-kB neuron act	STAT3 inh	STAT3 activator	STAT1 inh	STAT1 act	APP 5'UTR act
Cc1cc2nc(N=C(N)N)nc(C)c2cc1C	-	-	-	-	-	-
CCOc1ccc(C(=O)NC(=S)NCc2cccnc2)cc1[N+](=O)[O-]	-	-	-	-	-	-
O=C(CCC1CCCCC1)Nc1ccccc1O	6.38	-	-	-	-	-
CCc1ccc(NC(=O)c2onc(C)c2Cl)cc1	6	-	141	-	143	135
O=C1CCCC/C1=C/Nc1ccc2c(c1)OCO2	-	-	-	-	140.7	-
C/C=C/c1ccc(OCCCCOc2ccccc2F)c(OC)c1	-	-	-	-	-	-
Cc1cc(C)c(C(=O)N2CCCC(CNC(=O)C3(c4ccc(Cl)cc4)CC3)C2)c(=O)[nH]1 (configuration not stated)	-	-	-	-	-	-
Cc1onc(C(=O)NN)c1C(=O)Nc1ncc(C(F)(F)F)cc1Cl	-	-	-	-	-	-
Cc1ccc2oc(-c3ccccc3)c(C(=O)O)c(=O)c2c1	4	-	-	-	-	166
Nc1ccc2oc(-c3cccc(Br)c3)nc2c1	-	-	-	-	146	-
COC(=O)c1ccc(N=NN2CCCCC2)cc1	3.34	-	-	-	139.7	150.6
CC(C)(C)NC(=O)NC(=O)CSc1nnc(COc2ccccc2Cl)o1	-	-	-	-	-	-
O=C(CN1CC(=O)Nc2ccccc21)NCCc1ccc(Cl)cc1Cl	-	-	-	-	-	-
Cc1nc(SCc2ccccc2)nc2c1CCC2	-	-	-	-	147.8	-
O=C(NCc1ccccn1)C1CCN(S(=O)(=O)c2cc(Cl)ccc2Cl)CC1	-	-	-	-	-	-
O=[N+]([O-])c1cccc(-c2csc(N/N=C/c3cccc(O)c3)n2)c1	-	-	-	-	-	-
Cc1cc(-c2nc3cccnc3s2)ccc1NS(=O)(=O)c1cccs1	-	.	.	-	145.6	-
c1coc(CNc2ncnc3c2oc2ccccc23)c1	-	-	-	-	-	-
CC1CCc2nc(NC(=O)CCSc3ccccc3)sc2C1 (configuration not stated)	-	-	-	-	-	-
COc1cc(CNc2ncn[nH]2)ccc1OCC(=O)NC(C)(C)C	-	-	-	-	-	-
NC(N)=N/N=C/c1ccc(OCc2ccccc2)cc1	-	-	-	-	-	-
CN(C)c1ccc(C(=O)c2ccc(N(C)C)c3ccccc23)cc1	5.23	-	146.1	-	139.2	-
COc1ccc(C2(CNC(=O)c3cccc([N+](=O)[O-])c3)CCOCC2)cc1	-	-	-	-	-	-
C[n+]1ccccc1COc1ccc(C(C)(C)C)cc1	-	-	-	-	-	-
C/C(=N\OC(=O)c1cccc(C)c1)c1sc(-c2ccccc2)nc1C	3.6	-	-	-	-	-
SMILES	NF-kB neuron act	STAT3 inh	STAT3 activator	STAT1 inh	STAT1 act	APP 5'UTR act
CCOC(=O)c1cc(C(=O)Nc2ccc(C)c(F)c2)nn1C	-	-	-	-	135	-
CNc1nc(CC(C)=O)ns1	-	-	-	-	-	-
COc1cccc(/C=N/n2c(N)nc3ccccc32)c1OC	-	-	-	-	-	-
c1ccc(CSc2ccc(-c3ccccn3)nn2)nc1	-	-	-	-	133	-
O=C(N/N=C/c1c(Cl)cccc1Cl)c1n[nH]c2c1CCCC2	-	-	-	-	-	-
Cn1ccnc1SCC(=O)Nc1nc2ccccc2s1	-	-	-	-	134.3	-
CCS(=O)(=O)Nc1cc(-c2nc3cccnc3s2)ccc1C	-	-	162.1	-	135.3	-
COc1ccccc1OCCn1c(C(C)O)nc2ccccc21 (configuration not stated)	-	-	-	-	-	-
CC(=O)Nc1ccc2nc(NC(=O)COc3cccc(C)c3)sc2c1	-	-	-	-	-	-
Cn1c(/C=C/c2ccccc2)nc2ccccc21	-	89	-	75	-	-
C/C(=N\NC(=O)c1ccoc1C)c1cccnc1	11.5	-	-	-	142.8	152.2

Compound activity deposited in PubChem by several laboratories.
